In the library only some 1.8% were active in any assay of this set; here they are far more common.
M5 PAM – positive allosteric modulators of human muscarinic M5 receptor; actives 0.3% (n = 360,000); AID 624038; CHO-K1 hM5, Fluo-8 calcium, ACh EC20 PAM; 0% = ACh EC20, 100% = ACh EC100; activation, % at 3 µM; P08912;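 active = activation above the run cutoff, the mean activation of all test compounds plus 3 SD, cut at about 18% in these data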
Target sequence (P08912 whole entry, looked up): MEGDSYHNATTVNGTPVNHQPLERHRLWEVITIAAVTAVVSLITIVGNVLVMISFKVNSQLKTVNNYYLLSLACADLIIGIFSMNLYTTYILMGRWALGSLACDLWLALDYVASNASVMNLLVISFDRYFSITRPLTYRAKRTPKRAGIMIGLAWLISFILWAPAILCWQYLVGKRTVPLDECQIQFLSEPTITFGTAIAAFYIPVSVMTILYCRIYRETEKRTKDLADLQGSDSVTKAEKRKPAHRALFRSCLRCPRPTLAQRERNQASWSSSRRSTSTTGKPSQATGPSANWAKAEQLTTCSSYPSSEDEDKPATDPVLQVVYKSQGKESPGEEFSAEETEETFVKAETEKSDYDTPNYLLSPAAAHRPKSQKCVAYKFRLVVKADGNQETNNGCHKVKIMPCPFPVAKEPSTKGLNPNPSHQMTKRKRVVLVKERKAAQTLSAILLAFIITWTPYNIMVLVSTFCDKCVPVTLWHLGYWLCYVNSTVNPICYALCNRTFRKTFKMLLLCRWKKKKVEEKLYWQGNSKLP
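Assay system – human M5 receptor in CHO-K1 cells · Read-out – % activation, ACh-normalized · Technique – Fluo-8 calcium fluorescence · Dosing – single-point, 3 µM nominal · Incubation – Fluo-8 loading 80 min at 37 °C plus 30 min room temperature · Repeats – singlicate, one well per test compound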
CHRM4 agonist – agonists of human muscarinic M4 receptor (CHRM4); actives 0.14% (n = 360,000); CHO-K1 hM4/Gqi5, Fluo-8 calcium fluorescence; vehicle 0%, full acetylcholine response 100%; P08173; activation, % at 3 µM;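 active = activation above the run mean over all test wells plus 3 SD, cut at about 32% in these data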;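 also: peak over basal fluorescence ratio per well then scaled between controls; 0% = DMSO wells and 100% = acetylcholine at EC100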
CHRM4 PAM – CHRM4 positive allosteric modulation; P08173; CHO-K1 hM4/Gqi5, Fluo-8 calcium fluorescence, ACh EC20; 0% = ACh EC20, 100% = maximal ACh; activation, % at 3 µM; actives 0.4% (n = 360,000); AID 624126;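 active = activation above its plate's cutoff, the mean activation of sample wells plus 3 SD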
M4 antag – antagonists of human muscarinic M4 receptor (CHRM4); P08173; CHO-hM4 cells, ACh EC80, Fluo-8 calcium fluorescence; inhibition, % at 3 µM; actives 0.73% (n = 360,000);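 active = inhibition above its plate's cutoff, the mean inhibition of sample wells plus 3 SD, cut at about 27% in these data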;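 also: 0% = acetylcholine EC80 with DMSO and 100% = DMSO without agonist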
M5 ag – CHRM5 agonism in calcium assay | CHO-K1 hM5 cells, Fluo-8 calcium fluorescence; 0% DMSO wells, 100% maximal acetylcholine response | activation, % at 3 µM | actives 0.19% (n = 360,000);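 active = activation above the run's mean over test compounds plus 3 SD, cut at about 23% in these data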;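 also: signal is peak over basal fluorescence ratio across the kinetic read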
M5 antag – blocks acetylcholine activation of human M5 receptor | actives 0.59% (n = 360,000) | CHO-hM5 cells, Fluo-8 calcium fluorescence, ACh EC80 | inhibition, % at 3 µM | P08912 | AID 624040;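 active = inhibition above a per-plate cutoff, the mean of that plate's test compounds plus 3 SD, cut at about 27% in these data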;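 also: 0% = acetylcholine EC80 with DMSO and 100% = DMSO without agonist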
* = called active by the depositor.

SMILES | M5 PAM | CHRM4 agonist | CHRM4 PAM | M4 antag | M5 ag | M5 antag
Cc1nnc2ccc(Oc3ccc(-c4ccccc4)cc3)nn12 | -15 | 10 | -19 | 18 | 1 | 34*
Cc1cccc(NS(=O)(=O)c2cc(OCC(N)=O)c(C)cc2Cl)c1 | -9 | 9 | -2 | -12 | 28* | 5
COc1cc(C=O)ccc1OC(=O)c1cccnc1 | -14 | 1 | 0 | -8 | -2 | 30*
CCN(CC(=O)Nc1c(F)cccc1F)C(=O)C1CCCO1 (stereo not given) | 0 | 1 | 3 | -4 | -1 | 3
CN(C)CCCN(C(=O)c1cccs1)c1nc(-c2ccccc2)cs1 | -18 | 5 | -24 | 28* | -5 | 21
O=C1c2cccc3c([N+](=O)[O-])ccc(c23)C(=O)N1c1ccc(Cl)cn1 | -20 | 4 | -13 | 32* | -7 | 25
O=C(NCc1cc(Cl)cc(Cl)c1)c1ccc2nc(COCCO)[nH]c2c1 | 2 | 2 | 1 | -14 | -1 | -6
CC1(C)CC(CC(=O)O)(c2ccc(Cl)cc2)CCO1 (stereo not given) | -8 | 2 | 17* | -7 | -3 | 9
C/C(=N\NC(=O)COc1cccc(Br)c1)c1ccc2c(c1)OCCO2 | -6 | 0 | 1 | 2 | 0 | 7
O=S(=O)(Nc1ccc(N2CCOCC2)cc1)c1cc(Cl)ccc1Cl | 18* | 6 | 1 | -8 | 3 | 12
CN(C(=O)c1cccc(NC(=O)Cc2cccc(NC(=O)C3CCCN(C(=O)c4ccccc4)C3)c2)c1)C1CC1 (stereo not given) | 1 | 0 | 5 | 2 | 1 | 0
O=C(c1ccccc1)N(Cc1ccccc1)Cc1ccccc1 | 0 | 0 | -3 | 10 | -1 | -1
Cc1c(NC(=O)c2cc(-n3cnnc3)ccc2Cl)cccc1-c1nc2ccccc2s1 | -11 | 14 | -6 | 4 | 0 | 4
COC(=O)c1cc(CNC(=O)c2ccccc2OCc2c(C)noc2C)ccc1OC | 2 | 5 | 18* | 1 | -1 | -25
CC(NC(=O)c1ccc(NC(=O)CC2SC(N3CCCC3)=NC2=O)cc1)c1ccccc1 (stereo not given) | 7 | 0 | 3 | 2 | 2 | 2
Cc1ccc(Nc2nc(-c3sc(N)nc3C)cs2)cc1 | 20* | -1 | -8 | 3 | 7 | -15
O=[N+]([O-])c1cc(C(F)(F)F)cc([N+](=O)[O-])c1NCCNC(=S)Nc1ccc(Cl)c(Cl)c1 | -25 | 15 | -11 | 31* | 10 | 35*
COc1ccc(S(=O)(=O)N2CCc3ccccc32)cc1C(=O)NCC(c1ccco1)N1CCCC1 (stereo not given) | 3 | 1 | 1 | 0 | 0 | 7
Cc1cc(C)cc(N2C(=O)C=CC2=O)c1 | 3 | 1 | -3 | 17 | 3 | 7
CN(C1CCCCC1)S(=O)(=O)c1cccc2nsnc12 | 1 | 3 | 5 | -7 | -6 | 7
CC1c2ccccc2-c2ccccc2N1C (stereo not given) | -2 | 2 | 1 | 9 | -10 | 8
CCCCCCCCN1C(=O)[C@H](CC(=O)NCCCN2CCCC2=O)C[C@@]2(C(=O)OC)CC(C)(C)CC=C12 | -2 | 16 | 7 | -21 | 2 | 9
CN(CC(=O)Nc1ccc(C#N)cc1)Cc1ccc(Cl)c(Cl)c1 | -22 | 6 | -17 | 43* | -9 | 0
CC1CCC2(CC1)NC(=O)N(CC(=O)NCc1ccc3c(c1)OCO3)C2=O (stereo not given) | -14 | 0 | -5 | -4 | -9 | 31*
CC(C)(C)n1nnnc1C(c1cccc(C#N)c1)N1CCN2CCCC2C1 (stereo not given) | 2 | 0 | -1 | -3 | -6 | -3
